# From PubChem
# An excerpt weighted towards active compounds, which were near 4.3% of everything screened.
# CHO parental Ca – counter-screen for OX1R antagonists: effect in parental CHO cells; inhibition, % at 5.6 µM; 0.63% of 330,000 active; parental CHO-K1, ATP-induced calcium, Fluo-8 fluorescence;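 active = inhibition above that plate's mean sample inhibition plus 3 SD, cut at about 26% in these data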;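 also: 0% = ATP-challenged DMSO wells and 100% = DMSO wells without ATP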
#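 Material – parental CHO cells · Reagent – ATP stimulus · Compound – single nominal dose of 5.6 µM per compound · Detection – Fluo-8 fluorescence · Read-out basis – percent inhibition of calcium signal · Controls – ATP-challenged DMSO wells low, unchallenged DMSO wells high · Repeats – no replicates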
# OX1R antag-1 – antagonists of human orexin 1 receptor (OX1R) | inhibition, % at 6.6 µM | AID 485270 | O43613 | 1.8% of 330,000 active | OX1R-expressing cells, FRET antagonist read-out; in the data active = inhibition mostly above about 38%, no sharp cut-off; inactive = mostly below about 40%;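 also: 0% = agonist challenge alone and 100% = reference antagonist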
# GalR3 antagonist – human GalR3 antagonism | 0.44% of 360,000 active | O60755 | HEK293 GalR3-CNG cAMP membrane potential fluorescence; galR3 body fused to GalR1 C-terminus | AID 651719 | inhibition, % at 3 µM;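 active = inhibition above the screen-wide average plus 3 SD, cut at about 13% in these data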;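 also: forskolin and galanin both at EC90 stimulate the cells; cAMP rise reported by CNG channel membrane potential dye signal; 0% = forskolin plus galanin with DMSO and 100% = forskolin alone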
# Target sequence (O60755 1-299 limits assumed): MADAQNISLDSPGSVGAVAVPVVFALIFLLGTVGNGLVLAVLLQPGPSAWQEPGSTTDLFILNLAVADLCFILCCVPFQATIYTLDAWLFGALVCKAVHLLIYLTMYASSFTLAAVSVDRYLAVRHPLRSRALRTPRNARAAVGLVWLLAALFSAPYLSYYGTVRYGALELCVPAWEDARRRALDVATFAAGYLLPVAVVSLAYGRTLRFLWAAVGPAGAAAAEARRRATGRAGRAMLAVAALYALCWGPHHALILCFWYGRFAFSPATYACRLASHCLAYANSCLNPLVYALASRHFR
# TAAR1 ag – agonists of human TAAR1 | Q96RJ0 | CHO RD-HGA16 TAAR1, Fluo-8 calcium fluorescence; vehicle wells 0%, saturating PEA agonist 100% | activation, % at 3 µM | 0.99% of 360,000 active;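 active = activation above the mean activation of all test compounds in the run plus 3 SD, cut at about 38% in these data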
# Target sequence (Q96RJ0 whole entry, looked up): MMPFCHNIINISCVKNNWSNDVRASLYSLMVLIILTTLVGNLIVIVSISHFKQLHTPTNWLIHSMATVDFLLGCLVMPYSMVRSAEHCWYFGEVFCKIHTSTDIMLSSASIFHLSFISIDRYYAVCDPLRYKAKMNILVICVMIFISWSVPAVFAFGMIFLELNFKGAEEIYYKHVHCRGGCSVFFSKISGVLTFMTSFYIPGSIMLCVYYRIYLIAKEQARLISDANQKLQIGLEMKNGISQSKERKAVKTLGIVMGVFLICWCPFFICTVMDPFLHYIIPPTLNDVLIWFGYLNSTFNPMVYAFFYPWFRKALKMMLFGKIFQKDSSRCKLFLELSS
#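 System: CHO-derived RD-HGA16 cells with stable Gα16 and human TAAR1 / Times: 17-24 h plating, Fluo-8 75 min 37 °C, 30 min RT / Technique: calcium-sensitive Fluo-8 signal, excitation 470-495, emission 515-575 nm / Measure: % activation relative to PEA EC100 response / Benchmarks: DMSO and PEA EC100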
# TAAR1 antag – antagonists of human TAAR1; CHO RD-HGA16 TAAR1, Fluo-8 calcium fluorescence, antagonist; inhibition, % at 3 µM; 1.5% of 360,000 active;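 active = inhibition above a per-plate cutoff, the mean inhibition of test compounds on that plate plus 3 SD, cut at about 49% in these data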;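 also: 0% = DMSO plus EC80 beta-PEA response and 100% = DMSO alone without agonist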
#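 Material: CHO RD-HGA16 cells bearing hTAAR1; compound dosing: one-point dosing, 3 µM nominal final; schedule: dye loading 75 min at 37 °C, then 30 min room temperature; measured by: calcium fluorescence with Fluo-8; control set: vehicle and agonist controls; replication: n of 1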
# OX1R antag-2 – human HCRTR1 antagonism; inhibition, % at 5 µM; 0.43% of 330,000 active; CHO/OX1R cells, Fluo-8 calcium fluorescence, orexin A; O43613;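 active = inhibition above its plate's threshold, mean inhibition of all tested compounds on the plate plus 3 SD, cut at about 37% in these data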;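 also: 0% = orexin A challenge wells and 100% = SB-334867-A antagonist wells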
# The depositor's hits bear a star; / = no result given.
SMILES,CHO parental Ca,OX1R antag-1,GalR3 antagonist,TAAR1 ag,TAAR1 antag,OX1R antag-2
NC(=O)c1nsc(C(=O)N(Cc2ccc(F)cc2)C(C(=O)NCC2CCCO2)c2ccc(F)cc2)c1N (stereo not drawn),-19,23,-9,1,-8,-31
O=P(Nc1ccccc1)(Nc1ccccc1)c1ccccc1,/,/,-4,0,14,/
COc1cccc(S(=O)(=O)NCc2ccc(C(=O)Nc3ccc(Cl)cc3)cc2)c1,-6,10,-4,2,10,-1
COc1ccc(-n2nc3cc(N)c(Br)cc3n2)cc1,-6,43*,-5,-1,4,-16
CSc1cccc(NC(=O)Nc2ccc(Cl)cc2)c1,81*,51*,-3,15,42,49*
Cc1ccccc1COC(=O)c1cc([N+](=O)[O-])ccc1N1CCOCC1,-24,2,2,5,-17,-39
COC(=O)C1=C(C)NC(C)=C(C(=O)OCCN(C)Cc2ccccc2)C1c1cccc([N+](=O)[O-])c1 (stereo not drawn),-20,22,/,-1,49*,-43
CC(C)(C)n1c(O)c2ccc(C(=O)N=NC(=O)c3ccccc3)cc2c1O,-13,15,-2,11,35,-12
Cc1cc(C(=O)Cn2nc(C(=O)O)c3ccccc3c2=O)c(C)n1CCc1ccc(Cl)cc1,-15,49*,-4,1,11,13
S=C(NCc1cccs1)Nc1cc(Cl)cc(Cl)c1,39*,25,-5,3,-4,14
CC1Sc2ccc(S(=O)(=O)N(C)Cc3ccccc3)cc2NC1=O (stereo not drawn),-11,29,-9,7,49*,-19
COC(=O)c1ccc(COc2ccccc2/C=C(\C#N)C(=O)Nc2ccc(C)cc2)cc1,-19,10,-11,0,-2,-16
Cc1ccc(NC(=O)CN(C)C(=O)c2ccccc2Sc2ccccc2C#N)cc1,-25,55*,-3,6,-10,-19
CCc1nccn1CCC(=O)N1CCCC(N2CCN(c3ccccc3C)CC2)C1 (stereo not drawn),-17,-2,-3,1,-32,-55
NNC(=O)CNC(c1ccccc1)c1cc(Br)ccc1NC(=O)c1ccccc1Br (stereo not drawn),-20,20,-1,2,53*,-42
COc1ccc(NC(=S)NCCc2ccccc2)c(OC)c1,-9,-1,-10,17,-12,-14
COc1ccccc1NS(=O)(=O)c1ccc(C(=O)N2CCCCCCC2)cc1,-4,26*,-1,21,16,13
CCOC(=O)c1cc(-c2cccs2)nc2c1c(C)nn2-c1ccccn1,-16,38,-8,2,28,-39
O=C(NCC(=O)N1CCN(Cc2ccccc2)CC1)c1cc(Cl)cc([N+](=O)[O-])c1,-2,34*,-6,3,1,-11
C[C@H]1CN([C@@H](C)CO)C(=O)c2cc(-c3cccc(C#N)c3)cnc2O[C@H]1CN(C)C(=O)c1ccccn1,/,/,-5,5,19,/
COc1ccc(-n2c(CN3CCN(c4ccccc4OC)CC3)nc3ccc([N+](=O)[O-])cc3c2=O)c(OC)c1,/,/,-7,4,11,/
c1ccc(COc2ccc(OCCCN3CCCC3)cc2)cc1,1,10,1,3,-22,-6
COc1cc(C(=O)NNC(=S)NC(=O)/C=C/c2ccccc2)cc(OC)c1OC,-17,2,-3,39*,23,-15
O=C(NCCc1ccccc1)C1CCCN(S(=O)(=O)c2cccnc2)C1 (stereo not drawn),-3,7,-4,40*,-2,-3
CCCc1cc(=O)[nH]c(Nc2ccc(Cl)cc2)n1,79*,23,-6,25,24,22
SMILES,CHO parental Ca,OX1R antag-1,GalR3 antagonist,TAAR1 ag,TAAR1 antag,OX1R antag-2
CC(C)C(C(=O)NCc1ccccc1)N1CCN(c2ccccc2F)CC1 (stereo not drawn),/,/,-4,0,-25,/
Cc1ccc(-n2ncc3c(N4CCN(c5ccccc5)CC4)ncnc32)c(C)c1,-2,14,-3,12,62*,-2
CC1(C)Cc2c(cnn2-c2ccccc2)C(NC(=O)CCc2ccc(=O)[nH]n2)C1 (stereo not drawn),-3,5,-5,2,-21,12
Cc1cc(OC(F)F)ccc1NC(=O)Nc1ccc([N+](=O)[O-])cc1,57*,24,-2,9,-1,32
Cc1cccc(NC(=O)CSCC(=O)N2CCN(c3cccc(C(F)(F)F)c3)CC2)c1,-24,30*,-5,11,-29,20
O=C(OCC(=O)N1CCOCC1)c1cc2ccccc2oc1=O,-2,46*,-3,-1,7,-11
CNc1nc(SC)n(C)c(=O)c1N=O,-8,48*,/,/,/,-6
Cn1c(CC(=O)Nc2ccc(Cl)c(Cl)c2)nnc1SCC(=O)NCc1ccccc1,16,6,-2,38*,8,-22
CC1OC(CC(=O)O)CC2=C1C(=O)c1c(O)cccc1C2=O (stereo not drawn),/,/,6,83*,63*,/
Cc1cccc(OCC(=O)OCC(=O)Nc2sccc2C(N)=O)c1,33*,3,-4,30,55*,44*
CN1CCN(S(=O)(=O)c2cccc3nsnc23)CC1,7,40*,-9,17,-9,2
CCN(CC)c1ccc(NC(=O)/C=C\c2ccccc2Cl)cc1,-18,40*,-10,6,11,12
Cc1ccc(Cc2c(-c3ccco3)nc3c(C)cc(Br)cn23)cc1,/,/,34*,18,30,/
CCn1c(Cc2cccc3ccccc23)nnc1SCC(=O)Nc1nccs1,-4,71*,-1,4,7,23
Cc1ccsc1CN(C)CC(=O)Nc1ccc([N+](=O)[O-])cc1Cl,-5,35,-10,2,52*,-18
Cc1ccc(C(O)c2ncc(-c3cccc4ccccc34)[nH]2)cc1F (stereo not drawn),/,/,-5,2,-3,/
O=C(NCC(c1ccco1)N1CCN(c2ccccc2)CC1)C(=O)NC1CC1 (stereo not drawn),-18,22,-4,5,-16,-10
O=C(CC1CCCC1)N[C@@H](Cc1cccnc1)C(=O)N1CCC[C@H]1C(=O)NC1CCCC1,/,/,2,1,-2,/
Cc1nc2c(c(=O)c3ccccc3n2C)c(=O)n1C1CCCC1,/,/,2,11,11,/
Clc1cccc(Cc2c(-c3ccco3)nc3ccc(Br)cn23)c1,/,/,8,1,-13,/
